# Screens deposited in PubChem by several laboratories.
# Compounds with a hit are over-represented: about 2.4% of the library has one in this group of screens.
# ROMK mod – human ROMK K+ channel modulation, primary screen. P48048. Tet-inducible ROMK, thallium flux fluorescence; actives lie on both sides. hit rate 2% among 130,000. B-score at 10 µM;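 active = signal ratio slope over the read window, or its plate-corrected B-score, at least 3 SD from the plate mean, either direction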;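 note: B-score of the F/F0 ratio slope over 7 to 12 s after thallium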
# Target sequence (P48048 whole entry, looked up): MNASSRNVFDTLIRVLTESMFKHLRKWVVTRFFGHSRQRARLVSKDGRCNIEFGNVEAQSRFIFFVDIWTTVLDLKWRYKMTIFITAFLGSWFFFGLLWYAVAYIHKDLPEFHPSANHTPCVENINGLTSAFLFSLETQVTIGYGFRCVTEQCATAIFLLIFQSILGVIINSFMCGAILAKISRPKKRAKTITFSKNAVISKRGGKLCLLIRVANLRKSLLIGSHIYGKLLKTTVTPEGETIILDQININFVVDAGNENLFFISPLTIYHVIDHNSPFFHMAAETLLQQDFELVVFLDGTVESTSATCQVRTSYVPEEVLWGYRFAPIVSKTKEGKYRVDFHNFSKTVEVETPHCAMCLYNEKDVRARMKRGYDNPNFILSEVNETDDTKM
# HSV augment – HSV replication enhancement. HSV replication augmentation in cells, fold increase. maximum fold increase. hit rate 0.005% among 220,000. AID 1956; in the data active = maximum fold increase above about 1.5; inconclusive = no clear call, values can overlap the other calls; tested in PC3 cells
# b-catenin transl – modulators of beta-catenin nuclear translocation; AID 1665; HeLa beta-catenin nuclear translocation, immunofluorescence imaging; hit rate 0.3% among 190,000; nuclear translocation activity, % at 5 µM;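 active = nuclear translocation activity above 50% at 5 µM, with a well cell count of 50 or more; inconclusive = wells under 50 cells across six images, flagged as toxic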;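 note: per-cell ratio of nuclear to cytoplasmic median beta-catenin stain intensity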
#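 System: HeLa cells, endogenous beta-catenin; compound dosing: 5 µM primary single dose, 0.1% DMSO, 0.02–20 µM confirmation series; incubation: 24 h compound exposure at 37°C, 5% CO2; signal: beta-catenin immunofluorescence imaging with DAPI; evaluation: % activation, nuclear-to-cytoplasmic median beta-catenin signal ratio per cell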
# Insulin prom inh – TRM-6 insulin promoter activity inhibition; TRM-6 cells (human fetal islet line), insulin promoter-eGFP reporter, imaging; reporter expression induced with tamoxifen; inhibition, % at 2 µM; hit rate 0.9% among 130,000; AID 1273;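 active = inhibition above the mean plus 3 SD, with well images judged a real hit on visual review, cut at about 60% in these data, passing the limit was not always enough; inconclusive = inhibition over the cutoff but images rejected on review; inactive = inhibition not above the cutoff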
# MT stabilizer – microtubule stabilization, imaging screen; HeLa tubulin immunostaining HCS, 24 h; share of cells brighter than vehicle mean+2SD; % tubulin-high responders, % at 10 µM; hit rate 0.83% among 200,000;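 active = plate Z-score above 3 for both tubulin-high and condensed-nucleus cell shares, with cell loss under 80%, at 10 µM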;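 note: anti alpha tubulin signal scored within the nucleus-defined area of each cell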
# ROMK hit retest – retested hit modulating human ROMK potassium channel; shares compounds with ROMK mod; ROMK thallium flux, fluorescence ratio; stronger effect = lower value; normalized thallium flux (F/F0 slope) at 10 µM; hit rate 54% among 3,000; AID 1917;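 active = Flux at 10 µM at least 3 SD below or above vehicle control mean in one or both replicates; inconclusive = no clear call, values can overlap the other calls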
# A number is an active result; n = inactive; u = inconclusive; x = not tested or not shown.
SMILES,ROMK mod,HSV augment,b-catenin transl,Insulin prom inh,MT stabilizer,ROMK hit retest
O=S(=O)(Nc1nc2ccccc2nc1-[n+]1cccc(N=C([O-])c2ccccc2Cl)c1)c1ccccc1,x,u,n,x,x,0.053
Cc1occc1-c1nnc(SCC(=O)N2CCCCC2)o1,n,n,n,x,n,x
CCN(CC)c1ccc(C=Nc2ccc(N(C)C)cc2)c(O)c1,-2.72,n,n,n,n,u
C=CCn1c(SCc2ccc(C(=O)Nc3nccs3)cc2)nnc1-c1ccc(C)c(Cl)c1,x,n,n,x,n,n
Cc1ccc(NC(=O)c2ccc3ccccc3n2)nc1,x,n,n,n,n,x
Cc1ccc(C)c(S(=O)(=O)Nc2ccc3scnc3c2)c1,n,n,x,n,n,x
CCCC(C(=O)NCc1ccco1)N(C(=O)CNS(=O)(=O)c1ccccc1)c1ccccc1OC (stereo unspecified),-4.2,n,n,x,n,0.058
O=C1C(=O)N(CC2CCCO2)C(c2ccco2)/C1=C(/O)c1ccc(F)cc1 (stereo unspecified),n,n,n,n,n,x
Cc1cc(/C=C2\Sc3ccccc3N2C)cc(C)[n+]1CC1CCCO1 (stereo unspecified),-4.8,x,n,x,n,0.028
CN(C)c1ccc(C(=S)Nc2ccccc2)cc1,n,n,n,n,n,x
COc1ccc(CNc2oc(COc3ccc(Cl)cc3)nc2C#N)cc1,-2.1,n,n,x,n,n
CCC(=O)c1cc(F)c(N2CCN(S(=O)(=O)c3ccc(C)cc3)CC2)cc1C,x,n,n,x,n,x
CN(C)C(=O)CN1CCN(Cc2cn(C)nc2-c2ccc3c(c2)OCCO3)CC1,n,n,n,x,x,x
C/C(=N/NC(=O)CNC(=O)c1ccncc1)c1ccco1,x,n,n,x,x,x
Cc1ccc(NC(=O)C(Nc2ccccc2)c2ccccc2)cc1 (stereo unspecified),x,n,n,n,n,n
O=C1/C(=C/c2cccnc2)SC(=S)N1CC1CCCO1 (stereo unspecified),-4,n,n,n,n,u
CCOc1ccc(-n2c(SCC(=O)Nc3cc(C)on3)nnc2-c2c[nH]c3ccccc23)cc1,4.3,n,x,n,n,n
Cc1cc(C)c(S(=O)(=O)n2nc(C)c(Br)c2C)c(C)c1,n,n,n,n,n,x
Cc1cccc(C(C)C)c1NC(=O)COC(=O)Cc1ccsc1,x,n,n,x,n,x
O=C(O)c1ccc(-c2nc(-c3ccc(Cl)c(Cl)c3)cs2)cc1,3.1,n,n,n,n,n
NNC(=O)C(=O)Nc1ccc(Cl)c(Cl)c1,-12.4,n,n,x,x,n
CC12CC3(C)CC(C)(C1)CC(C(=O)NC(=S)NC(C)(C)C)(C2)C3,2.5,n,n,n,n,u
O=C(C[n+]1cc(-c2ccc(Br)cc2)n2c1CCCCC2)c1ccccc1,-2.98,n,n,x,n,0.0678
CN(CC(=O)NCc1ccco1)S(=O)(=O)c1ccc2c(c1)c(=O)n(C)c(=O)n2C,n,n,n,x,x,x
CC1(C)Cc2c(sc3c2c(=O)n(-c2cccc(Cl)c2)c(=O)n3CC(N)=O)CO1,x,n,n,x,x,x
SMILES,ROMK mod,HSV augment,b-catenin transl,Insulin prom inh,MT stabilizer,ROMK hit retest
Cc1cc2c3c(c1)C(C)CC(C)(C)N3C(=O)C2=O (stereo unspecified),3.1,n,n,n,n,u
Cc1nc(SCc2c(F)cccc2Cl)c2c(=O)n(C)c(=O)n(C)c2n1,x,n,x,x,n,x
Cc1cccc(-n2c(C)cc(C)c(C#N)c2=O)c1,n,n,n,n,n,x
COc1ccc(-c2c3c(=O)n(C)c(=O)n(C)c3cn2Cc2ccccn2)cc1,n,n,n,n,n,x
COc1cccc(C(=O)CSc2nnc(-c3cc(OC)cc(OC)c3)o2)c1,1.1,n,n,n,n,u
CC(=O)c1ccc(O)c(CO)c1,n,n,n,x,n,n
COc1ccc(C(=O)Nc2ncc3c(n2)CC(c2ccco2)CC3=O)cc1 (stereo unspecified),-6.5,n,n,x,n,n
COC(=O)[C@@]1(Cc2ccc(OC)cc2)[C@H]2c3cc(C(=O)N(C)C)n(CCc4ccc(OC)c(Br)c4)c3C[C@H]2CN1C(=O)c1ccccc1,-3.8,x,u,n,n,0.065
Cc1cc(NCCCn2ccnc2)n2nc(C)c(-c3ccccc3)c2n1,x,n,n,n,n,x
O=C(NC(=S)Nc1ccccc1F)c1ccc(Br)o1,x,n,n,n,n,0.136
COc1ccc(NC(=O)c2cc(-c3cccc(OC)c3)on2)cc1,-4.4,n,n,n,n,n
CCn1c(=O)[nH]c(=O)c2c(N)c(C(=O)c3ccccc3OC)sc21,3.7,n,n,n,n,n
Cc1ccc(C)c(NC(=O)Cc2ccc(S(=O)(=O)N3CCCCC3)s2)c1,n,n,n,x,n,x
N#Cc1cc(-c2ccccc2)nc(Oc2ccccc2)n1,n,n,n,x,n,x
O=S(=O)(Cc1ccccc1)c1cnc2ccccc2n1,n,n,n,n,n,x
CCc1nnc(NC(=O)CSc2nnc(Cc3cc(=O)[nH]c(=O)[nH]3)n2-c2cccc(OC)c2)s1,n,n,n,n,n,x
O=C(c1ccccc1F)N1CCN(c2ccc([N+](=O)[O-])c(N3CCOCC3)c2)CC1,n,n,n,x,n,x
O=c1c2ccccc2nnn1CSc1nnc(C2COc3ccccc3O2)n1-c1ccccc1 (stereo unspecified),-2.94,n,n,n,n,0.0417
COc1cc(CNCCc2ccccc2)ccc1OCc1ccc(Cl)nc1,-3.75,x,n,n,n,0.057
CCOC(=O)Cc1csc(NC(=O)c2csc3c2CCCC3)n1,x,n,n,n,n,n
CNC(=S)N1N=C(c2ccc(C)cc2)CC1c1ccc(OC)cc1 (stereo unspecified),n,n,n,n,n,x
O=c1cc(CCl)[nH]c2nc3ccccc3n12,x,n,n,x,x,x
CN(C)CCNC(=O)/C(=C/c1ccc(-c2cccc([N+](=O)[O-])c2)o1)NC(=O)c1ccccc1,-4.5,n,x,n,n,0.053
CCN(CC)c1ccc(/C=C2/C(=O)ON=C2C)cc1,-5.7,n,n,n,n,0.036
Cn1ncc(C(N)=O)c1NC(=S)NC(=O)c1ccc(Br)o1,1.01,n,n,x,n,n
SMILES,ROMK mod,HSV augment,b-catenin transl,Insulin prom inh,MT stabilizer,ROMK hit retest
CCCS(=O)(=O)c1c(S(=O)(=O)CCC)c2ccc(C(N)=O)cn2c1C(=O)c1ccc(OC)cc1,n,n,n,n,n,0.061
CCNc1ccc(S(=O)(=O)N(C)C)cc1NCC(=O)Nc1ccc(Br)cc1F,-3.23,n,n,n,n,0.0624
COc1cccc(CNC(=O)CSCc2cnn(-c3ccccc3)c2-n2cccc2)c1OC,-3.3,n,x,n,n,n
CCOC(=O)Cc1csc(NC(=O)c2cc3c(s2)CCCC3)n1,n,n,x,n,n,x
CCOC(=O)N1CCN(S(=O)(=O)c2ccc(C)c(C)c2)CC1,n,n,n,n,n,x
Cc1ccc(NS(=O)(=O)c2cc3c4c(cccc4c2)C(=O)NC3=O)cc1,1.7,n,n,x,n,u
O=C(/C=C/c1ccccc1Cl)c1ccc(O)cc1,x,n,n,x,x,x
O=C(Cc1ccc(Cl)cc1)Nc1ccc2oc(=O)ccc2c1,x,n,n,x,x,x
COc1ccc(OC)c(NC(=O)c2nnn(CCc3ccccc3)c2N)c1,x,n,x,x,n,x
Cc1ccccc1OCc1n(CC(=O)OC2CC(C)CCC2C(C)C)c2ccccc2[n+]1C (stereo unspecified),x,n,n,n,n,0.0417
Oc1c(C=C2N=c3ccccc3=N2)sc(=S)n1C1CCCCC1,x,n,n,n,n,u
